The source made the active and inactive calls. No cut-off for these calls is given here.
What was measured:
[1] = test system: HEK293; experiment: Induction of cell cycle arrest in HEK293 cells assessed as accumulation at G1 phase at 5 uM after 48 hrs by propidium iodide staining based flow cytometry (reference value: 53.21 +/- 0.8%); format: functional, Homo sapiens
[2] = test system: HEK293; experiment: Increase in PARP cleavage in p53 deficient HEK293 cells at LC50 level after 48 hrs by Western blot method; format: functional, cell-based; conditions: Homo sapiens
[3] = test system: HEK293; experiment: Induction of cell cycle arrest in HEK293 cells assessed as accumulation at G2/M phase at 10 uM after 48 hrs by propidium iodide staining based flow cytometry (reference value: 2.63 +/- 0.7%); format: functional, Homo sapiens
[4] = species on record: Bos taurus; experiment: Induction of conformational changes in calf thymus DNA assessed as B-DNA conformation changes at 100 uM after 2 hrs by CD spectroscopy
[5] = Hydrolysis half life in pH 7.4 PBS buffer assessed as andrographolide formation by HPLC method; format: physicochemical
[6] = test system: HEK293; experiment: Reduction in NFkappaB expression in HEK293 cells at LC50 level after 48 hrs by Western blot method; format: functional, cell-based; conditions: Homo sapiens
[7] = test system: HEK293; experiment: Increase in caspase-3 expression in HEK293 cells at LC50 level after 48 hrs by immunocytochemistry; format: functional, cell-based; conditions: Homo sapiens
[8] = test system: HEK293; experiment: Induction of cell cycle arrest in HEK293 cells assessed as accumulation at G2/M phase at 15 uM after 48 hrs by propidium iodide staining based flow cytometry (reference value: 2.63 +/- 0.7%); format: functional, Homo sapiens
[9] = test system: HEK293; experiment: Induction of cell cycle arrest in HEK293 cells assessed as accumulation at S phase at 20 uM after 48 hrs by propidium iodide staining based flow cytometry (reference value: 19.9 +/- 0.5%); format: functional, Homo sapiens
[10] = test system: HEK293; experiment: Induction of apoptosis in HEK293 cells at 20 uM after 48 hrs by propidium iodide staining based flow cytometry relative to untreated control; format: functional, Homo sapiens
[11] = test system: HEK293; experiment: Reduction in Bcl-xL expression in HEK293 cells at LC50 level after 48 hrs by Western blot method; format: functional, cell-based; conditions: Homo sapiens
[12] = test system: HEK293; experiment: Increase in PARP cleavage in HEK293 cells at LC50 level after 48 hrs by Western blot method; format: functional, cell-based; conditions: Homo sapiens
[13] = test system: MCF7; experiment: Cytotoxicity against human MCF7 cells after 48 hrs by MTT assay; format: functional; conditions: MCF7, 48 h, read-out: LC50 (the source's name)
In short: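 Cells seeded at 10,000 per well and exposed to increasing compound concentrations for 48 h. After a PBS wash, MTT (2.5 mg/mL) was added for 6 h at 37 °C, then detergent (10% NP-40, 4 mM HCl), and absorbance was read at 570 nm. LC50 is the concentration causing 50% cell death. Values are means of three independent experiments.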

[14] = Retention time of the compound by HPLC method; format: physicochemical

Q: For `C=C1CC[C@@H]2[C@](C)(CO)[C@H](O)CC[C@@]2(C)[C@@H]1C/C=C1/C(=O)OC[C@H]1OC(=O)CI`, which Activity [1] is on record?
A: 24.77%

Q: What about the Activity [2] of the same compound?
A: inactive

Q: What about the Activity [3] of the same compound?
A: 2.74%

Q: What about the Activity [4] of the same compound?
A: inactive

Q: What about the t1/2 [5] of the same compound?
A: 35 min

Q: What about the Activity [6] of the same compound?
A: Active

Q: What about the Activity [7] of the same compound?
A: Active

Q: What about the Activity [8] of the same compound?
A: 1.28%

Q: And the Activity [9]?
A: 1.66%

Q: And the “fold change (FC)” value [10]?
A: >5

Q: What about the Activity [11] of the same compound?
A: Active

Q: And the Activity [12]?
A: Active

Q: What about the CC50 [13] of the same compound?
A: 6 µM

Q: What about the Retention_time [14] of the same compound?
A: 26.9 min
